Source: ChEMBL document CHEMBL1154766, “Synthesis and biological evaluation of new podophyllic aldehyde derivatives with cytotoxic and apoptosis-inducing activities” (2010)
Activity calls are given as the source filed them. The rule behind the calls is not given here.

How the values were obtained:
A549 = test: Cytotoxicity against human A549 cells after 72 hrs by SRB assay; format: functional; conditions: A549, 72 h
How it was run: (§1)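 SRB growth assay: 5 × 10³ cells/well in RPMI, attached 18 h drug-free, then compound added in DMSO/H₂O 3:7 for 72 h. Fixed with cold 50% TCA 60 min at 4 °C, stained 0.4% SRB in 1% acetic acid 10 min, bound dye solubilized in Tris, OD 490 nm. GI50 from 100[(T−T0)/(C−T0)] = 50; mean of triplicates.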

HT-29 [1] = test: Cytotoxicity against human HT-29 cells after 72 hrs by SRB assay; format: functional; conditions: HT-29, 72 h; how it was run: as §1
MDA-MB-231 = test: Cytotoxicity against human MDA-MB-231 cells after 72 hrs by SRB assay; format: functional; conditions: MDA-MB-231, 72 h; how it was run: as §1
HT-29 [2] = test: Cell cycle arrest in human HT-29 cells assessed as accumulation at G2/M phase at 1 uM after 48 hrs by flow cytometry; format: functional
How it was run: (§2)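 HT-29 cells incubated at 1 μM for 24, 48 or 72 h alongside untreated controls. (3-5) × 10⁵ cells fixed overnight in 70% ethanol at 4 °C, PBS-washed three times, then treated 1 h at room temperature with 1 mg/mL RNase A and 20 μg/mL propidium iodide. DNA content read by flow cytometry; apoptosis taken as % cells in sub-G1 peak. Representative of three independent experiments.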

HT-29 [3] = test: Induction of apoptosis in human HT-29 cells assessed as accumulation at subG1 phase at 1 uM after 48 hrs by flow cytometry; format: functional; how it was run: as §2
HT-29 [4] = test: Cell cycle arrest in human HT-29 cells assessed as accumulation at G0/G1 phase at 1 uM after 24 hrs by flow cytometry; format: functional; how it was run: as §2
HT-29 [5] = test: Induction of apoptosis in human HT-29 cells assessed as accumulation at subG1 phase at 1 uM after 24 hrs by flow cytometry; format: functional; how it was run: as §2
HT-29 [6] = test: Cell cycle arrest in human HT-29 cells assessed as accumulation at S phase at 1 uM after 24 hrs by flow cytometry; format: functional; how it was run: as §2
HT-29 [7] = test: Cell cycle arrest in human HT-29 cells assessed as accumulation at S phase at 1 uM after 48 hrs by flow cytometry; format: functional; how it was run: as §2
HT-29 [8] = test: Cell cycle arrest in human HT-29 cells assessed as accumulation at S phase at 1 uM after 72 hrs by flow cytometry; format: functional; how it was run: as §2
HT-29 [9] = test: Induction of apoptosis in human HT-29 cells assessed as accumulation at subG1 phase at 1 uM after 72 hrs by flow cytometry; format: functional; how it was run: as §2
HT-29 [10] = test: Cell cycle arrest in human HT-29 cells assessed as accumulation at G2/M phase at 1 uM after 24 hrs by flow cytometry; format: functional; how it was run: as §2
HT-29 [11] = test: Cell cycle arrest in human HT-29 cells assessed as accumulation at G0/G1 phase at 1 uM after 72 hrs by flow cytometry; format: functional; how it was run: as §2
HT-29 [12] = test: Induction of microtubule disruption in human HT-29 cells at 1 uM after 24 hrs; format: cell-based
How it was run: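 HT-29 cells on poly-L-lysine coverslips exposed to 1 μM for 24 h, washed in HPEM (pH 6.6), fixed with 4% paraformaldehyde 15 min, permeabilized with 0.5% Triton X-100. Anti-α-tubulin mouse monoclonal (1:150, 1 h) then CY3 anti-mouse IgG (1 h, 4 °C); nuclei DAPI-stained; imaged by confocal microscopy. Representative of at least three experiments.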

HT-29 [13] = test: Cell cycle arrest in human HT-29 cells assessed as accumulation at G2/M phase at 1 uM after 72 hrs by flow cytometry; format: functional; how it was run: as §2
HT-29 [14] = test: Cell cycle arrest in human HT-29 cells assessed as accumulation at G0/G1 phase at 1 uM after 48 hrs by flow cytometry; format: functional; how it was run: as §2

| SMILES | GI50 (A549) [nM] | GI50 (HT-29 [1]) [nM] | GI50 (MDA-MB-231) [nM] | Activity (HT-29 [2]) [%] | Activity (HT-29 [3]) [%] | Activity (HT-29 [4]) [%] | Activity (HT-29 [5]) [%] | Activity (HT-29 [6]) [%] | Activity (HT-29 [7]) [%] | Activity (HT-29 [8]) [%] | Activity (HT-29 [9]) [%] | Activity (HT-29 [10]) [%] | Activity (HT-29 [11]) [%] | Activity (HT-29 [12]) | Activity (HT-29 [13]) [%] | Activity (HT-29 [14]) [%] |
| --- | --- | --- | --- | --- | --- | --- | --- | --- | --- | --- | --- | --- | --- | --- | --- | --- |
| COC(=O)[C@@H]1C(/C=N/c2ccc(OC)cc2)=Cc2cc3c(cc2[C@H]1c1cc(OC)c(OC)c(OC)c1)OCO3 | 94 | 9.4 | – | – | – | – | – | – | – | – | – | – | – | – | – | – |
| COC(=O)[C@@H]1C(C=O)=Cc2cc3c(cc2[C@H]1c1cc(OC)c(OC)c(OC)c1)OCO3 [PODOPHYLLIC ALDEHYDE] | 61 | 38 | 200 | – | – | – | – | – | – | – | – | – | – | – | – | – |
| COc1cc([C@@H]2c3cc4c(cc3[C@H](O)[C@@H](CO)[C@H]2C(=O)OCCCBr)OCO4)cc(OC)c1OC | > 17000 | 22 | 34 | – | – | – | – | – | – | – | – | – | – | – | – | – |
| COc1cc([C@@H]2c3cc4c(cc3[C@H](O)[C@@H](CO)[C@H]2C(=O)N2CCCC2)OCO4)cc(OC)c1OC [PICROPODOPHYLLIC ACID PYRROLIDINYL AMIDE] | 6800 | 7800 | 7800 | – | – | – | – | – | – | – | – | – | – | – | – | – |
| CCNCC1=Cc2cc3c(cc2[C@@H](c2cc(OC)c(OC)c(OC)c2)[C@@H]1C(=O)N1CCCC1)OCO3 | > 20000 | > 20000 | > 20000 | – | – | – | – | – | – | – | – | – | – | – | – | – |
| CCNC(=O)[C@@H]1C(C=O)=Cc2cc3c(cc2[C@H]1c1cc(OC)c(OC)c(OC)c1)OCO3 | 4500 | 8000 | 7100 | 2.3 | 61.7 | 51.7 | 25 | 9.8 | 3 | 0.5 | 93.8 | 13.5 | 5.3 | inactive | 0.4 | 33 |
| C=CCOC(=O)[C@H]1[C@H](c2cc(OC)c(OC)c(OC)c2)c2cc3c(cc2[C@H](O)[C@H]1CO)OCO3 [ALLYL PICROPODOPHYLLATE] | 120 | 80 | 110 | – | – | – | – | – | – | – | – | – | – | – | – | – |
| COc1cc(COC(=O)[C@@H]2C(C=O)=Cc3cc4c(cc3[C@H]2c2cc(OC)c(OC)c(OC)c2)OCO4)cc(OC)c1OC | 34 | 20 | 42 | 79.5 | 8.6 | 0.9 | 0.5 | 1.1 | 5.1 | 12.9 | 32.3 | 97.5 | 18.3 | Active | 36.5 | 6.8 |
| CCNC(=O)[C@H]1[C@H](c2cc(OC)c(OC)c(OC)c2)c2cc3c(cc2[C@H](O)[C@H]1CO)OCO3 | 9800 | 10000 | 10000 | – | – | – | – | – | – | – | – | – | – | – | – | – |
| CCCNCC1=Cc2cc3c(cc2[C@@H](c2cc(OC)c(OC)c(OC)c2)[C@@H]1C(=O)OCC)OCO3 | 230 | 270 | 370 | – | – | – | – | – | – | – | – | – | – | – | – | – |
| CCC/N=C/C1=Cc2cc3c(cc2[C@@H](c2cc(OC)c(OC)c(OC)c2)[C@@H]1C(=O)OCC)OCO3 | 230 | 390 | 1200 | – | – | – | – | – | – | – | – | – | – | – | – | – |
| CCOC(=O)[C@@H]1C(C=O)=Cc2cc3c(cc2[C@H]1c1cc(OC)c(OC)c(OC)c1)OCO3 | 180 | 200 | 540 | – | – | – | – | – | – | – | – | – | – | – | – | – |
| COc1ccc(NC(=O)[C@@H]2C(C=O)=Cc3cc4c(cc3[C@H]2c2cc(OC)c(OC)c(OC)c2)OCO4)cc1 | 1200 | 800 | 4600 | 2.6 | 45.2 | 48 | 13.6 | 13.2 | 1.8 | 8.4 | 52.6 | 25.2 | 36.4 | inactive | 2.6 | 50.4 |
| CCOC(=O)COC(=O)[C@@H]1C(C=O)=Cc2cc3c(cc2[C@H]1c1cc(OC)c(OC)c(OC)c1)OCO3 | 13 | 28 | 110 | 85.6 | 6.3 | 1 | 0.5 | 0.9 | 3.4 | 19.2 | 30.6 | 97.6 | 16.4 | Active | 33.8 | 4.7 |
| COc1cc([C@@H]2c3cc4c(cc3[C@H](O)[C@H]3COC(=O)[C@H]23)OCO4)cc(OC)c1OC [PODOFILOX] | 12 | 24 | – | – | – | – | – | – | – | – | – | – | – | – | – | – |
